Consider four molecules from paper PMC3346932 (Molecular Imaging and Biology, 2011).

Series [1] relates to inguinal lymph node of C57BL/6 mice. Nature of the series: lymphatic clearance from inguinal lymph node, NIR fluorescence imaging. The class given is in vivo, mouse. To be noted: for percent of maximal fluorescence intensity retained over the study period: intradermal, 0–50 min, normalized to maximum. Put shortly: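 C57BL/6 mice were induced with 2–3% isoflurane and kept under <1% for 50 min at 37°. […] A region near the inguinal node was imaged at 200 ms/frame at 0.5, 2.5, 15, 30 and 50 min. Signal was normalized to each agent's maximum node intensity; Student's t test, α = 0.05.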

For series [2] the following is noted: reference standard; ref [53]; cited from earlier work.
For series [3] the following is noted: ref [27], cited from earlier work.
Series [4] concerns lymphatic vasculature of C57BL/6 mice. The experiment in a line: in vivo NIR fluorescence lymphatic imaging. Also on record: species or system mouse. The settings on record: intradermal 20 μL of 500 μM ICG or 100 μM cABD-IRDye800. Put shortly:
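Shaved female C57BL/6 mice, 6–7 weeks old, under 2–3% isoflurane on a 37° heating pad (~30 min per animal). Intradermal injection at the tail base, with the injection site taped over. Illumination by a 785 nm laser diode (80 mW) expanded to an ~8 cm area. EMCCD capture through an 830 nm bandpass filter at 200 ms per frame. Mice monitored during and after imaging.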

Series [5] in a line: HPLC degradation study of ICG in saline. The series is classed as physicochemical. To be noted: 100 μg/mL ICG in saline, by 25 h.
The nature of series [6]: fluorescence optical properties. The settings on record: 785/830 nm. The series is classed as physicochemical.
A short description of series [7]: water-octanol partition coefficient. The class given is physicochemical.
Series [8] deals with mouse serum albumin (mouse, UniProt P07724 25-608). Nature of the series: SPR. (In general: Surface plasmon resonance follows binding to a sensor surface in real time, without labels.)

Like-named read-outs stand apart in the source and are kept apart here. Where a SMILES comes first, the peptide text is derived from it. Bridges are numbered along the chain shown (N, C = ends). Where no end group is shown, it is not given here. The star is where a group is joined. IRDye800CW = CC1(C)C(/C=C/C2=C(Oc3ccc(S(=O)(=O)O)cc3)C(=C/C=C3/N(CCCCS(=O)(=O)O)c4ccc(S(=O)(=O)O)cc4C3(C)C)/CCC2)=[N+](CCCCCC(=O)*)c2ccc(S(=O)(=O)[O-])cc21

As for `CC1(C)C(/C=C/C=C/C=C/C=C2\N(CCCCS(=O)(=O)O)c3ccc4ccccc4c3C2(C)C)=[N+](CCCCS(=O)(=O)[O-])c2ccc3ccccc3c21` [ICG, indocyanine green], the “percent of maximal fluorescence intensity retained over the study period” value in series [1] is reported as “at least 80%”. Further, the known lifetime in series [2] is recorded as 0.56 ns. The half life in series [3] (ambient temperature under normal light) was 14 h; in series [3] (aqueous solution, darkness, low temperature (8°C)), “approximately 20 h”; in series [3] (aqueous solution, exposure to light at 786 nm), 2.3 h. Besides, in series [4], the “adverse events during and after imaging” value was “none”. In addition, the ICG peak remaining in series [5] is on record as 30%. In series [5], this molecule came in with a degradation peak of 70%.
`CC1(C)C(/C=C/C2=C(Oc3ccc(S(=O)(=O)O)cc3)C(=C/C=C3/N(CCCCS(=O)(=O)O)c4ccc(S(=O)(=O)[O-])cc4C3(C)C)/CCC2)=[N+](CCCCCC(=O)O)c2ccc(S(=O)(=O)O)cc21` [IRDye800]: the “percent of maximum fluorescence remaining at 50 min” value in series [1] (intradermal 20 μL of 100 μM, 50 min) is listed as “less than 30%”.
Consider `CC[C@H](C)[C@H](NC(=O)[C@H](CC(C)C)NC(=O)[C@H](CCCNC(=N)N)NC(C)=O)C(=O)N[C@@H](CCC(=O)O)C(=O)N[C@@H](CC(=O)O)C(=O)N[C@H](C(=O)N[C@H]1CSSC[C@@H](C(=O)N[C@@H](CC(C)C)C(=O)N[C@@H](Cc2c[nH]c3ccccc23)C(=O)N[C@@H](CCC(=O)O)C(=O)N[C@@H](CC(=O)O)C(=O)N[C@@H](CC(=O)O)C(=O)N[C@@H](CCCCNC(=O)CCCCCN2C(=CC=C3CCCC(C=CC4=[N+](CCCCS(=O)(=O)O)c5ccc(S(=O)(=O)[O-])cc5C4(C)C)=C3Oc3ccc(S(=O)(=O)O)cc3)C(C)(C)c3cc(S(=O)(=O)O)ccc32)C(N)=O)NC(=O)CNC(=O)[C@H](Cc2c[nH]c3ccccc23)NC(=O)[C@H](CCCNC(=N)N)NC(=O)[C@@H]2CCCN2C(=O)[C@H](CC(C)C)NC1=O)[C@@H](C)CC` [cABD-IRDye800] (Ac-RLIEDICLPRWGCLWEDDK(IRDye800CW)-NH2; disulfide 7-13; N-terminus and C-terminus assumed), for which the “lifetime relative to ICG” value in series [6] was 1.6 times. Besides, the “percent of maximal fluorescence intensity retained over the study period” value in series [1] is listed as “at least 80%”. Besides, in series [4], the “adverse events during and after imaging” value is “none”. In addition, in series [7], the logP was -0.53.
Molecule RLIEDICLPRWGCLWEDDK (disulfide 7-13; also: Dylight680 conjugated, site not given here) [cABD conjugated to Dylight680] had a Kd in series [8] of 32 nM.

Usually logP stands for a log measure of how a compound divides between an organic and an aqueous phase. What is called Kd is the constant that tells how readily two partners part at equilibrium.
